Results reported in ChEMBL document CHEMBL4689842, “EUbOPEN Chemogenomics Library wave 1” (2021).
Where “and” joins values, the source holds several entries; their conditions need not be identical. Equal entries are not always repeated.

Tested on: HEK-293T
Assay: Multiplex assay against HEK293T;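 on Population Tubulin-Different-Phenotype (%): share of the cells with healthy nuclei that show this phenotype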
Format: toxicity, cell-based
Conditions: human
In short: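 Tubulin, mitochondrial-mass and membrane-permeability phenotypes are per cents of healthy-nucleus cells. Cells were gated by CellPathfinder machine learning into Hoechst high-intensity objects or normal cells, normal cells into healthy, pyknosed or fragmented nuclei, and pyknosed cells into mitotic or apoptotic. Before that, live cells stained at seeding with Hoechst33342, BioTracker Green Microtubule Cytoskeleton Dye, MitoTracker Red and Annexin V Alexa Fluor 680 were imaged on a CQ1 microscope at 37°C and 5% CO2 after compound addition.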

[1] = 12 h, 1 µM, compound concentration 1 uM, replicate 1
[2] = 12 h, 1 µM, compound concentration 1 uM, replicate 2
[3] = 12 h, 10 µM, compound concentration 10 uM, replicate 1
[4] = 12 h, 10 µM, compound concentration 10 uM, replicate 2
[5] = 24 h, 1 µM, compound concentration 1 uM, replicate 1
[6] = 24 h, 1 µM, compound concentration 1 uM, replicate 2
[7] = 24 h, 10 µM, compound concentration 10 uM, replicate 1
[8] = 24 h, 10 µM, compound concentration 10 uM, replicate 2
[9] = 48 h, 10 µM, compound concentration 10 uM, replicate 1
[10] = 48 h, 10 µM, compound concentration 10 uM, replicate 2

NC(=O)Nc1cc(-c2cccc(F)c2)sc1C(=O)N[C@H]1CCCNC1 [AZD-7762]
Population Fragmented Nuclei (%) [1]: 18%
Population Healthy Nuclei (%) [1]: 54%
Population Hoechst High Intensity Objects (%) [1]: 13%
Population Mitochondria Different-Phenotype (%) [1]: 5%
Population Normal (%) [1]: 86%
Population Pyknosed Nuclei (%) [1]: 26%
Population Tubulin-Different-Phenotype (%) [1]: 3%
Total Cell Count [1]: 661
Population Apoptotic (%) [2]: 18%
Population Fragmented Nuclei (%) [2]: 6%
Population Healthy Nuclei (%) [2]: 73%
Population Hoechst High Intensity Objects (%) [2]: 5%
Population Membrane Permeable-Phenotype (%) [2]: 5%
Population Mitochondria Different-Phenotype (%) [2]: 20%
Population Mitotic Cells (%) [2]: 81%
Population Normal (%) [2]: 94%
Population Pyknosed Nuclei (%) [2]: 19%
Population Tubulin-Different-Phenotype (%) [2]: 25%
Total Cell Count [2]: 1132
Population Fragmented Nuclei (%) [3]: 28% and 23%
Population Hoechst High Intensity Objects (%) [3]: 18% and 14%
Population Membrane Permeable-Phenotype (%) [3]: 5% and 4%
Population Normal (%) [3]: 81% and 85%
Population Pyknosed Nuclei (%) [3]: 59% and 21%
Population Apoptotic (%) [4]: 27% and 9%
Population Fragmented Nuclei (%) [4]: 8% and 10%
Population Healthy Nuclei (%) [4]: 28% and 66%
Population Hoechst High Intensity Objects (%) [4]: 4% and 2%
Population Membrane Permeable-Phenotype (%) [4]: 0% and 3%
Population Mitochondria Different-Phenotype (%) [4]: 30% and 18%
Population Mitotic Cells (%) [4]: 72% and 90%
Population Normal (%) [4]: 95% and 97%
Population Pyknosed Nuclei (%) [4]: 63% and 22%
Population Tubulin-Different-Phenotype (%) [4]: 14% and 21%
Population Apoptotic (%) [5]: 19%
Population Fragmented Nuclei (%) [5]: 18%
Population Healthy Nuclei (%) [5]: 42%
Population Hoechst High Intensity Objects (%) [5]: 12%
Population Membrane Permeable-Phenotype (%) [5]: 9%
Population Mitochondria Different-Phenotype (%) [5]: 7%
Population Mitotic Cells (%) [5]: 80%
Population Normal (%) [5]: 87%
Population Pyknosed Nuclei (%) [5]: 38%
Population Tubulin-Different-Phenotype (%) [5]: 14%
Total Cell Count [5]: 632
Population Apoptotic (%) [6]: 35%
Population Fragmented Nuclei (%) [6]: 8%
Population Healthy Nuclei (%) [6]: 39%
Population Hoechst High Intensity Objects (%) [6]: 6%
Population Membrane Permeable-Phenotype (%) [6]: 8%
Population Mitochondria Different-Phenotype (%) [6]: 33%
Population Mitotic Cells (%) [6]: 64%
Population Normal (%) [6]: 93%
Population Pyknosed Nuclei (%) [6]: 51%
Population Tubulin-Different-Phenotype (%) [6]: 62%
Total Cell Count [6]: 1019
Population Apoptotic (%) [7]: 26% and 66%
Population Fragmented Nuclei (%) [7]: 22% and 33%
Population Hoechst High Intensity Objects (%) [7]: 13% and 14%
Population Membrane Permeable-Phenotype (%) [7]: 8% and 0%
Population Mitotic Cells (%) [7]: 73% and 33%
Population Normal (%) [7]: 86% and 85%
Population Pyknosed Nuclei (%) [7]: 36% and 58%
Population Tubulin-Different-Phenotype (%) [7]: 36% and 50%
Population Apoptotic (%) [8]: 52% and 23%
Population Fragmented Nuclei (%) [8]: 12% and 17%
Population Hoechst High Intensity Objects (%) [8]: 6% and 5%
Population Membrane Permeable-Phenotype (%) [8]: 10%
Population Mitochondria Different-Phenotype (%) [8]: 20% and 48%
Population Mitotic Cells (%) [8]: 47% and 76%
Population Normal (%) [8]: 93% and 95%
Population Pyknosed Nuclei (%) [8]: 80% and 47%
Population Tubulin-Different-Phenotype (%) [8]: 30% and 63%
Population Apoptotic (%) [9]: 75%
Population Fragmented Nuclei (%) [9]: 43%
Population Healthy Nuclei (%) [9]: 3%
Population Hoechst High Intensity Objects (%) [9]: 21%
Population Membrane Permeable-Phenotype (%) [9]: 0%
Population Mitochondria Different-Phenotype (%) [9]: 100%
Population Mitotic Cells (%) [9]: 25%
Population Normal (%) [9]: 78%
Population Pyknosed Nuclei (%) [9]: 53%
Population Tubulin-Different-Phenotype (%) [9]: 0%
Total Cell Count [9]: 191
Population Fragmented Nuclei (%) [10]: 13%
Population Healthy Nuclei (%) [10]: 12%
Population Hoechst High Intensity Objects (%) [10]: 8%
Population Membrane Permeable-Phenotype (%) [10]: 5%
Population Mitochondria Different-Phenotype (%) [10]: 66%
Population Mitotic Cells (%) [10]: 24%
Population Normal (%) [10]: 91%
Population Pyknosed Nuclei (%) [10]: 74%
Population Tubulin-Different-Phenotype (%) [10]: 61%
Total Cell Count [10]: 161
